Results published in ChEMBL document CHEMBL5712912, “Abnormal overexpression of G9a in melanoma cells promotes cancer progression via upregulation of the Notch1 signaling pathway” (Aging (Albany NY), 2020).
Active and inactive are the calls of the source. The calls are words filed in the database; no cut-off is given here.

Legend:
A-375 [1] = test: Cytotoxicity against human A-375 cells assessed as effect on cell survival at <0.5 nM by CCK-8 assay; assay type: functional, cell-based
A-375 [2] = test: Cytotoxicity against human A-375 cells assessed as reduction in cell viability by CCK-8 assay; assay type: functional, cell-based
Summary of the method: (§1)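 CCK8 proliferation assay. M14 or A375 cells, NICD plasmid-transfected where stated, were seeded at about 1000 cells per well, with 0.1% DMSO-treated cells as control. CCK8 reagent was added every 24 h and incubated 90 min at 37 °C, then OD read at 450 nm to build a proliferation curve. IC50 came from a dose-dependent viability series in A375.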

[3] = molecular target: T1, Histone-lysine N-methyltransferase EHMT2 (Homo sapiens) (UniProt Q96KQ7); test: Inhibition of G9a in human A-375 cells assessed as decrease in Notch1 expression at 2 uM by Western blot analysis; assay type: cell-based
T1 sequence (whole entry): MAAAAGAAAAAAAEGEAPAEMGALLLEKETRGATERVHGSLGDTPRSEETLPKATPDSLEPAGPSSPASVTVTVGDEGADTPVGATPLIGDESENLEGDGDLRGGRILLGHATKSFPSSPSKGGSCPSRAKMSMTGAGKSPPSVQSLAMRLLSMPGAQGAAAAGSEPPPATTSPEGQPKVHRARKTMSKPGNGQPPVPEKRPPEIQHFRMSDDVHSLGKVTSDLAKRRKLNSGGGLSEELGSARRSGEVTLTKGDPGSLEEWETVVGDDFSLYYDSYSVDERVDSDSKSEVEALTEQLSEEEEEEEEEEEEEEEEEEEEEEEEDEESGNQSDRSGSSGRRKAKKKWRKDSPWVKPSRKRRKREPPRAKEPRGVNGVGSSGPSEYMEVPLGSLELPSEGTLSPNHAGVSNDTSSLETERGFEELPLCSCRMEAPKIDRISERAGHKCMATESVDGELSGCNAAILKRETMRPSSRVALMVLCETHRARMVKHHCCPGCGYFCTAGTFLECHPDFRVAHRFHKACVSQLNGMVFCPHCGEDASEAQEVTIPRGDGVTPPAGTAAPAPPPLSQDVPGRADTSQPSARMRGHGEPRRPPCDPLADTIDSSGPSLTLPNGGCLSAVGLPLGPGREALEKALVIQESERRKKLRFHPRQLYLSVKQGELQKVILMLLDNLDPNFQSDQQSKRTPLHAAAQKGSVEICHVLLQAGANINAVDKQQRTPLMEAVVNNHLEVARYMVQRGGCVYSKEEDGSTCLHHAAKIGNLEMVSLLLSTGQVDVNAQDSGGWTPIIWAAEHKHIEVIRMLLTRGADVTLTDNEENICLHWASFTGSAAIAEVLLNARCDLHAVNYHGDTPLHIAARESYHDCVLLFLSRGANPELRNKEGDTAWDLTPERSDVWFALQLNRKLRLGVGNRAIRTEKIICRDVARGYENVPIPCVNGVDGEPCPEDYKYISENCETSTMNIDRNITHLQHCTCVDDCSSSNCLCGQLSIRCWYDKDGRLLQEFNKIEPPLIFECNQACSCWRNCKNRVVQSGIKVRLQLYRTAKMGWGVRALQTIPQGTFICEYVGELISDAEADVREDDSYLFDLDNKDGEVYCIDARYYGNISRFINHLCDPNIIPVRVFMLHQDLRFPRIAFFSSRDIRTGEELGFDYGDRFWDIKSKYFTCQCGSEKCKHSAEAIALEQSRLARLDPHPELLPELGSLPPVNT

[4] = molecular target: T1, Histone-lysine N-methyltransferase EHMT2 (Homo sapiens); test: Inhibition of G9a in human A-375 cells assessed as decrease in Hes1 expression at 2 uM by Western blot analysis; assay type: cell-based
[5] = molecular target: T1, Histone-lysine N-methyltransferase EHMT2 (Homo sapiens); test: Inhibition of G9a in human A-375 cells assessed as decrease in H3K9me2 expression at 2 uM by Western blot analysis; assay type: cell-based
[6] = molecular target: T1, Histone-lysine N-methyltransferase EHMT2 (Homo sapiens); test: Inhibition of G9a in human M14 cells assessed as decrease in Notch1 expression at 2 uM by Western blot analysis; assay type: cell-based
[7] = molecular target: T1, Histone-lysine N-methyltransferase EHMT2 (Homo sapiens); test: Inhibition of G9a in human M14 cells assessed as decrease in Hes1 expression at 2 uM by Western blot analysis; assay type: cell-based
[8] = molecular target: T1, Histone-lysine N-methyltransferase EHMT2 (Homo sapiens); test: Inhibition of G9a in human M14 cells assessed as decrease in H3K9me2 expression at 2 uM by Western blot analysis; assay type: cell-based
A-375 [9] = test: Antiproliferative activity against human A-375 cells assessed as reduction in cell proliferation at 2 uM by CCK-8 assay; assay type: functional, cell-based; summary of the method: as §1
M14 [10] = test: Antiproliferative activity against human M14 cells assessed as reduction in cell proliferation at 2 uM by CCK-8 assay; assay type: functional, cell-based; summary of the method: as §1
A-375 [11] = test: Antiproliferative activity against human A-375 cells overexpressing NICD assessed as reduction in cell proliferation at 2 uM by CCK-8 assay; assay type: functional, cell-based; summary of the method: as §1
M14 [12] = test: Antiproliferative activity against human M14 cells overexpressing NICD assessed as reduction in cell proliferation at 2 uM by CCK-8 assay; assay type: functional, cell-based; summary of the method: as §1
A-375 [13] = test: Antiinvasive activity against human A-375 cells at 2 uM by transwell assay; assay type: functional, cell-based
Summary of the method: (§2)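 Transwell assay in M14 or A375 cells cultured in high-glucose DMEM with 10% FBS and penicillin/streptomycin; NICD overexpression plasmid transfected with Lipofectamine 2000. Invasion inserts coated with Matrigel diluted 1:6 in serum-free 1640 medium and set at 37 °C for 4 h; migration inserts uncoated, 5000 cells seeded. Control cells received DMSO. Migrated or invaded cells counted.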

M14 [14] = test: Antiinvasive activity against human M14 cells at 2 uM by transwell assay; assay type: functional, cell-based; summary of the method: as §2
A-375 [15] = test: Antimigratory activity against human A-375 cells at 2 uM by transwell assay; assay type: functional, cell-based; summary of the method: as §2
M14 [16] = test: Antimigratory activity against human M14 cells at 2 uM by transwell assay; assay type: functional, cell-based; summary of the method: as §2
A-375 [17] = test: Antiinvasive activity against human A-375 cells overexpressing NICD at 2 uM by transwell assay; assay type: functional, cell-based; summary of the method: as §2
M14 [18] = test: Antiinvasive activity against human M14 cells overexpressing NICD at 2 uM by transwell assay; assay type: functional, cell-based; summary of the method: as §2
A-375 [19] = test: Antimigratory activity against human A-375 cells overexpressing NICD at 2 uM by transwell assay; assay type: functional, cell-based; summary of the method: as §2
M14 [20] = test: Antimigratory activity against human M14 cells overexpressing NICD at 2 uM by transwell assay; assay type: functional, cell-based; summary of the method: as §2
A-375 [21] = test: Induction of apoptosis in human A-375 cells assessed as necrotic cells at 2 uM by Annexin V-FITC/PI staining based flow cytometry (reference value: 1.34%); assay type: functional
A-375 [22] = test: Induction of apoptosis in human A-375 cells assessed as late apoptotic cells at 2 uM by Annexin V-FITC/PI staining based flow cytometry (reference value: 3.10%); assay type: functional
A-375 [23] = test: Induction of apoptosis in human A-375 cells assessed as live cells at 2 uM by Annexin V-FITC/PI staining based flow cytometry (reference value: 95.1%); assay type: functional
A-375 [24] = test: Induction of apoptosis in human A-375 cells assessed as early apoptotic cells at 2 uM by Annexin V-FITC/PI staining based flow cytometry (reference value: 0.43%); assay type: functional

- inhibition [3]: Active
- inhibition [4]: Active
- inhibition [5]: Active
- inhibition [6]: Active
- inhibition [7]: Active
- inhibition [8]: Active
Compound: COc1cc2c(NC3CCN(C(C)C)CC3)nc(N3CCC(F)(F)CC3)nc2cc1OCCCN1CCCC1
- Activity (A-375 [1]): inactive
- Activity (A-375 [2]): Dose-Dependent Effect
- IC50 (A-375 [2]): 3.06 µM
- Activity (A-375 [9]): Active
- Activity (M14 [10]): Active
- Activity (A-375 [11]): inactive
- Activity (M14 [12]): inactive
- Activity (A-375 [13]): Active
- Activity (M14 [14]): Active
- Activity (A-375 [15]): Active
- Activity (M14 [16]): Active
- Activity (A-375 [17]): inactive
- Activity (M14 [18]): inactive
- Activity (A-375 [19]): inactive
- Activity (M14 [20]): inactive
- Activity (A-375 [21]): 0.27%
- Activity (A-375 [22]): 5.17%
- Activity (A-375 [23]): 89.8%
- Activity (A-375 [24]): 4.8%
